Legend:
Enterococcus faecium = assay: Antimicrobial activity against vancomycin-resistant Enterococcus faecium ATCC 700221 assessed as reduction in microbial growth after 48 hrs by CLSI based broth microdilution method; assay type: functional
Outline: (§1)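 CLSI broth microdilution: strains were grown aerobically overnight on tryptone soy agar at 37°C. A 0.5 McFarland suspension was diluted to ~5 × 10^5 CFU/mL in cation-adjusted Mueller-Hinton broth (E. coli) or tryptone soy broth (enterococci), and agents were serially diluted.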

Escherichia coli = assay: Antimicrobial activity against Escherichia coli JW55031 harboring TolC mutant assessed as reduction in microbial growth after 48 hrs by CLSI based broth microdilution method; assay type: functional; outline: as §1
Clostridioides difficile [1] = assay: Potency index, ratio of vancomycin MIC to test compound MIC for antibacterial activity against Clostridioides difficile NR-13435 isolate 9; assay type: functional
Clostridioides difficile [2] = assay: Potency index, ratio of vancomycin MIC to test compound MIC for antibacterial activity against Clostridioides difficile NR-32891 P13; assay type: functional
[3] = Selectivity ratio of cytotoxicity against human Caco-2 cells to MIC for antibacterial against clostridioides difficile ATCC BAA 1801; assay type: toxicity, cell-based
[4] = Apparent permeability across basolateral to apical side in human Caco-2 cells; assay type: ADME, cell-based
Outline: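 Bidirectional Caco-2 monolayer transport was run by a contract lab. Papp = (V_R·C_R,end/Δt)·1/[A·(C_D,mid − C_R,mid)]. Donor mid-point is the mean of the 0-min and end donor concentrations; receiver mid-point is half the end receiver concentration. Concentrations were taken as LC peak areas.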

Clostridioides difficile [5] = assay: Antimicrobial activity against Clostridioides difficile ATCC 43255 assessed as drug resistance by measuring frequency of mutation at 15 times of MIC after 48 hrs; assay type: functional
[6] = Selectivity ratio of MIC for antibacterial activity against Bacteroides fragilis HM-711 to antibacterial activity against Clostridioides difficile NR-13435 isolate 9; assay type: ADME
[7] = Selectivity ratio of MIC for antibacterial activity against Bacteroides fragilis HM-711 to antibacterial activity against Clostridioides difficile ATCC 43255; assay type: ADME
[8] = Selectivity ratio of MIC for antibacterial activity against Bacteroides fragilis HM-709 to antibacterial activity against Clostridioides difficile NR-13435 isolate 9; assay type: ADME
[9] = Selectivity ratio of MIC for antibacterial activity against Bacteroides fragilis HM-709 to antibacterial activity against Clostridioides difficile NR-32891 P13; assay type: ADME
[10] = Selectivity ratio of MIC for antibacterial activity against Bacteroides fragilis HM-709 to antibacterial activity against Clostridioides difficile NR-32895 P19; assay type: ADME
[11] = Selectivity ratio of MIC for antibacterial activity against Bacteroides dorei HM-719 to antibacterial activity against Clostridioides difficile NR-13432 isolate 6; assay type: ADME
[12] = Selectivity ratio of MIC for antibacterial activity against Bacteroides dorei HM-719 to antibacterial activity against Clostridioides difficile NR-32904 P30; assay type: ADME

For O=C(Nc1nnc(-c2cc(Cl)cc(Cl)c2)o1)c1ccc(SC(F)(F)F)cc1, the MIC (Enterococcus faecium) was 0.29 µM, the MIC (Escherichia coli) was 9.2 µM and the Ratio (Clostridioides difficile [1]) was 2.5. The Ratio (Clostridioides difficile [2]) was 2.5, the Selectivity ratio [3] was over 9000 and the Papp [4] was 0.1 10^-6 cm/s. The Activity (Clostridioides difficile [5]) was <1.1 10^-9No_unit, the Selectivity ratio [6] was 100 and the Selectivity ratio [7] was 100. The Selectivity ratio [8] was 100, the Selectivity ratio [9] was 100 and the Selectivity ratio [10] was 100. For the same compound, the Selectivity ratio [11] was 100 and the Selectivity ratio [12] was 100.

From ChEMBL document CHEMBL4665831, “Ultrapotent Inhibitor of Clostridioides difficile Growth, Which Suppresses Recurrence In Vivo” (J Med Chem, 2020)
